Drawing on ChEMBL document CHEMBL1154555, “Antifungal and larvicidal compounds from the root bark of Cordia alliodora” (2000), this text covers MIC and Activity for 5 molecules.

≈ marks a conversion by molar mass, not a printed value. Where only a bound is given, the exact number is not on record here.

Experiment [1] relates to Cladosporium cucumerinum. Briefly: Antimicrobial activity against Cladosporium cucumerinum after 24 hrs by agar dilution method. The class given is functional. The gist of the method:
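Geometric dilutions were made in DMSO from 3 mg/mL DMSO stocks and added to Sabouraud agar in sealed 24-well plates, with final DMSO ≤2%. A distilled-water suspension of C. cucumerinum was spread over the agar and incubated 24 h at 30 °C. The read-out was MIC (µg/mL), the average of duplicates, with no-compound growth controls and a nystatin reference.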

The test system of experiment [2] is Candida albicans. Briefly: Antimicrobial activity against sCandida albicans assessed as drug level causing growth inhibition on silica gel TLC plate after 24 hrs. The experiment is classed as functional. The gist of the method:
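Agar overlay bioautography: 10 µL of geometric dilutions from 5 mg/mL stocks were spotted on Si gel 60 F254 glass TLC plates. Plates were developed in petroleum ether-EtOAc (1:1) and dried, then overlaid with about 1 mm of molten malt agar carrying about 107 yeast cells/mL. Plates were incubated overnight at 30 °C, moist, then sprayed with MTT (2.5 mg/mL). The read-out was the minimal amount (µg) giving clear spots on purple, with a nystatin reference.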

For another experiment, the system named is Aedes aegypti. In words: Larvicidal activity against Aedes aegypti assessed as drug level required to kill instar II larvae after 24 hrs. The class given is functional. An outline of the steps:
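Geometric dilutions were made from 5 mg/mL DMSO stocks and added to tubes holding about 20 instar II A. aegypti larvae in tap water, to a final volume of 10 mL. Tubes were kept in darkness at 26-28 °C for 24 h. Larval lethality was scored under lab light, in duplicate.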

Experiment [3] relates to Cladosporium cucumerinum. In words: Antimicrobial activity against Cladosporium cucumerinum assessed as drug level causing growth inhibition on silica gel TLC plate after 2-3 days.
Experiment [4] relates to Candida albicans. Briefly: Antimicrobial activity against Candida albicans after 24 hrs by agar dilution method. The experiment is classed as functional, organism-based.

In turn, `COC(=O)CCc1cc(OC)c(OC)cc1OC` displayed a minimal inhibitory concentration (MIC) in the experiment with Cladosporium cucumerinum [1] of 15 µg/mL (≈ 59 µM). The Activity in the experiment with Candida albicans [2] is >50 µg; in the experiment with Aedes aegypti, 12.5 µg/mL; in the experiment with Cladosporium cucumerinum [3] it was 5 µg.

As to `CC(C)=CCCC(C)(O)/C=C\c1cc(O)ccc1O` (stereo not drawn), in the experiment on Cladosporium cucumerinum [1], the MIC is 15 µg/mL (≈ 57.2 µM). In addition, the Activity was >50 µg in the experiment on Candida albicans [2], >50 µg/mL in the experiment with Aedes aegypti and 5 µg with Cladosporium cucumerinum [3].

NYSTATIN: the MIC against Cladosporium cucumerinum [1] and in the experiment on Candida albicans [4] was 1 µg/mL in each case. Besides, the Activity in the experiment on Candida albicans [2] is 0.1 µg.

Consider `CC1=CC(=O)c2c(O)cccc2C1=O` [PLUMBAGIN], for which the Activity in the experiment on Aedes aegypti amounted to 3 µg/mL.

As for `C/C=C\c1cc(OC)c(OC)cc1OC` [CIS-ASARONE], the Activity in the experiment on Aedes aegypti is 25 µg/mL.
